Laboratory results reported in ChEMBL document CHEMBL1687803, “Elevated linezolid resistance in clinical cfr-positive Staphylococcus aureus isolates is associated with co-occurring mutations in ribosomal protein L3” (2010).
In brackets after ≈: the same amount, converted by molar mass.

How the values were obtained:
Format in all cases: functional
[1] = test system: Staphylococcus aureus; assay: Antibacterial activity against laboratory-derived Staphylococcus aureus isolate 29213-2 harboring ribosomal protein L3 Gly155Arg/Met169Leu mutant and cfr-containing p42262 by broth microdilution method
How it was run: (§1)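 The S. aureus ATCC 29213 parent and its isogenic L3 mutants carried the cfr plasmid p42262, introduced by electroporation. The plasmid came from clinical strain 42262. MICs were then measured by CLSI broth microdilution against oxazolidinones and comparator antibiotics.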

[2] = test system: Staphylococcus aureus; assay: Antibacterial activity against clinical-derived Staphylococcus aureus isolate 42262 by broth microdilution method
How it was run: (§2)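 MICs were measured by broth microdilution following CLSI guidelines against clinical cfr-positive S. aureus isolates. Oxazolidinones and comparator antibiotics were tested. Extra ribosomal mutations were identified by sequencing 23S rRNA domain V of all alleles and the rplC and rplD genes.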

[3] = test system: Staphylococcus aureus; assay: Antibacterial activity against laboratory-derived Staphylococcus aureus isolate 29213-3 harboring ribosomal protein L3 deltaPhe127-His146 mutant by broth microdilution method
How it was run: (§3)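 MICs were measured by CLSI broth microdilution against the S. aureus ATCC 29213 parent or its isogenic L3 mutants. The mutants had been selected earlier in vitro with oxazolidinones. Oxazolidinones and comparator antibiotics were tested. L3 mutations use staphylococcal numbering.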

[4] = test system: Staphylococcus aureus; assay: Antibacterial activity against laboratory-derived Staphylococcus aureus ATCC 29213 harboring cfr-containing p42262 by broth microdilution method; how it was run: as §1
[5] = test system: Staphylococcus aureus; assay: Antibacterial activity against cfr positive Staphylococcus aureus clinical isolate by broth microdilution method
How it was run: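 MICs against clinical cfr-positive S. aureus isolates (groups 1–3 plus an environmental strain), by CLSI broth microdilution. Non-isogenic ATCC 29213 served as a linezolid-susceptible control strain. Isolates were also characterised by sequencing 23S rRNA domain V (all alleles), rplC (L3) and rplD (L4).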

[6] = test system: Staphylococcus aureus; assay: Antibacterial activity against clinical-derived Staphylococcus aureus isolate harboring ribosomal protein L3 deltaSer145/His146Tyr mutant by broth microdilution method; how it was run: as §2
[7] = test system: Staphylococcus aureus; assay: Antibacterial activity against laboratory-derived Staphylococcus aureus isolate 29213-2 harboring ribosomal protein L3 Gly155Arg/Met169Leu mutant by broth microdilution method; how it was run: as §3
[8] = test system: Staphylococcus aureus; assay: Antibacterial activity against laboratory-generated cfr-transformed Staphylococcus aureus by broth microdilution method
How it was run: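 Isogenic panel in the S. aureus ATCC 29213 background: wild-type parent and three laboratory-selected L3 mutants, each electroporated with cfr plasmid p42262 from clinical strain 42262. MICs were read by CLSI broth microdilution.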

[9] = test system: Staphylococcus aureus; assay: Antibacterial activity against laboratory-derived Staphylococcus aureus isolate 29213-3 harboring ribosomal protein L3 deltaPhe127-His146 mutant and cfr-containing p42262 by broth microdilution method; how it was run: as §1
[10] = test system: Staphylococcus aureus; assay: Antibacterial activity against clinical-derived Staphylococcus aureus isolate 51312 harboring ribosomal protein L3 deltaMet169-Gly174 mutant by broth microdilution method; how it was run: as §2
[11] = test system: Staphylococcus aureus; assay: Antibacterial activity against laboratory-derived Staphylococcus aureus isolate 29213-1 harboring ribosomal protein L3 Gly155Arg mutant and cfr-containing p42262 by broth microdilution method; how it was run: as §1
[12] = test system: Staphylococcus aureus; assay: Antibacterial activity against laboratory-derived Staphylococcus aureus isolate 29213-1 harboring ribosomal protein L3 Gly155Arg mutant by broth microdilution method; how it was run: as §3
[13] = test system: Staphylococcus aureus; assay: Antibacterial activity against laboratory-derived Staphylococcus aureus ATCC 29213 by broth microdilution method; how it was run: as §3

Question: CC(=O)NC[C@H]1CN(c2ccc(N3CCOCC3)c(F)c2)C(=O)O1 [LINEZOLID] was tested. Which MIC [1] did it give?
Answer: 64 µg/mL (≈ 190 µM)

Question: What about the MIC [2] of the same molecule?
Answer: 16 µg/mL (≈ 47.4 µM)

Question: And the MIC [3]?
Answer: 8 µg/mL (≈ 23.7 µM)

Question: What about the MIC [4] of the same molecule?
Answer: 16 µg/mL (≈ 47.4 µM)

Question: And the MIC [5]?
Answer: 8 µg/mL (≈ 23.7 µM)

Question: What about the MIC [6] of the same molecule?
Answer: 32 µg/mL (≈ 94.9 µM)

Question: What about the MIC [7] of the same molecule?
Answer: 8 µg/mL (≈ 23.7 µM)

Question: And the MIC [8]?
Answer: 8 µg/mL (≈ 23.7 µM)

Question: What about the MIC [9] of the same molecule?
Answer: 64 µg/mL (≈ 190 µM)

Question: And the MIC [10]?
Answer: 64 µg/mL (≈ 190 µM)

Question: What about the MIC [11] of the same molecule?
Answer: 32 µg/mL (≈ 94.9 µM)

Question: Which MIC [1] does the source give for CC(=O)NC[C@H]1CN(c2ccc(-c3ccc(CNCc4cnn[nH]4)cc3)c(F)c2)C(=O)O1 [RADEZOLID] here?
Answer: 8 µg/mL (≈ 18.2 µM)

Question: What about the MIC [2] of the same molecule?
Answer: 4 µg/mL (≈ 9.12 µM)

Question: And the MIC [3]?
Answer: 2 µg/mL (≈ 4.56 µM)

Question: And the MIC [4]?
Answer: 2 µg/mL (≈ 4.56 µM)

Question: And the MIC [12]?
Answer: 1 µg/mL (≈ 2.28 µM)

Question: What about the MIC [6] of the same molecule?
Answer: 4 µg/mL (≈ 9.12 µM)

Question: And the MIC [13]?
Answer: 1 µg/mL (≈ 2.28 µM)

Question: And the MIC [7]?
Answer: 2 µg/mL (≈ 4.56 µM)

Question: And the MIC [9]?
Answer: 8 µg/mL (≈ 18.2 µM)

Question: And the MIC [10]?
Answer: 8 µg/mL (≈ 18.2 µM)

Question: What about the MIC [11] of the same molecule?
Answer: 4 µg/mL (≈ 9.12 µM)

Question: For O=C(N[C@H](CO)[C@H](O)c1ccc([N+](=O)[O-])cc1)C(Cl)Cl [CHLORAMPHENICOL], which MIC [1] is on record?
Answer: > 64 µg/mL

Question: What about the MIC [2] of the same molecule?
Answer: > 64 µg/mL

Question: What about the MIC [3] of the same molecule?
Answer: 8 µg/mL (≈ 24.8 µM)

Question: And the MIC [4]?
Answer: > 64 µg/mL

Question: And the MIC [12]?
Answer: 8 µg/mL (≈ 24.8 µM)

Question: What about the MIC [6] of the same molecule?
Answer: > 64 µg/mL

Question: And the MIC [13]?
Answer: 8 µg/mL (≈ 24.8 µM)

Question: What about the MIC [7] of the same molecule?
Answer: 8 µg/mL (≈ 24.8 µM)

Question: And the MIC [9]?
Answer: > 64 µg/mL

Question: What about the MIC [10] of the same molecule?
Answer: > 64 µg/mL

Question: What about the MIC [11] of the same molecule?
Answer: > 64 µg/mL

Question: Which results are given for C=C[C@]1(C)C[C@@H](OC(=O)CSCCN(CC)CC)[C@]2(C)[C@H](C)CC[C@]3(CCC(=O)[C@H]32)[C@@H](C)[C@@H]1O [TIAMULIN]?
Answer: MIC [1]: > 64 µg/mL; MIC [2]: > 64 µg/mL; MIC [3]: 4 µg/mL (≈ 8.1 µM); MIC [4]: > 64 µg/mL; MIC [12]: 8 µg/mL (≈ 16.2 µM); MIC [6]: > 64 µg/mL; MIC [13]: 0.5 µg/mL (≈ 1.01 µM); MIC [7]: 4 µg/mL (≈ 8.1 µM); MIC [9]: > 64 µg/mL; MIC [10]: > 64 µg/mL; MIC [11]: > 64 µg/mL

Question: Cn1nnc(-c2ccc(-c3ccc(N4C[C@H](CO)OC4=O)cc3F)cn2)n1 [TEDIZOLID] was tested. Which MIC [1] did it give?
Answer: 2 µg/mL (≈ 5.4 µM)

Question: And the MIC [2]?
Answer: 0.5 µg/mL (≈ 1.35 µM)

Question: And the MIC [3]?
Answer: 2 µg/mL (≈ 5.4 µM)

Question: And the MIC [4]?
Answer: 0.5 µg/mL (≈ 1.35 µM)

Question: What about the MIC [12] of the same molecule?
Answer: 1 µg/mL (≈ 2.7 µM)

Question: And the MIC [6]?
Answer: 1 µg/mL (≈ 2.7 µM)

Question: And the MIC [13]?
Answer: 0.5 µg/mL (≈ 1.35 µM)

Question: And the MIC [7]?
Answer: 2 µg/mL (≈ 5.4 µM)

Question: What about the MIC [9] of the same molecule?
Answer: 2 µg/mL (≈ 5.4 µM)

Question: What about the MIC [10] of the same molecule?
Answer: 2 µg/mL (≈ 5.4 µM)

Question: What about the MIC [11] of the same molecule?
Answer: 1 µg/mL (≈ 2.7 µM)
